1 compound from ChEMBL document CHEMBL1143817, “Pharmacokinetics of penicillin g in very-low-birth-weight neonates” (Antimicrob Agents Chemother, 2007) can be followed below.

Holding throughout (format): ADME, organism-based
Data set [1] in a line: Half life in human term neonates at 15 mg/kg, im administered every 12 hrs after 24 hrs. On the set-up: dose 15 mg/kg, route intramuscular. The following applies: in vivo.
Data set [2] is described as follows: Clearance in human very low birth weight preterm neonates at 28 mg/kg, iv administered every 12 hrs after 24 hrs. Set-up: dose 28 mg/kg, route intravenous. Conditions: in vivo. The essentials: (§1)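 Penicillin G was diluted in normal saline to 50,000 IU/ml and given as a slow (~2 min) IV bolus q12h (group 1, 50,000 IU/kg; group 2, 25,000 IU/kg) to neonates of <28 wk GA and <1,200 g. Plasma was sampled at steady state (doses 3–8): predose and at 2 and 30 min, 1.5, 4, 8 and 12 h. Assay by HPLC-UV (200 nm). AUC0-12 by log-linear trapezoidal rule; noncompartmental bolus model.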

The nature of data set [3]: Volume of distribution at steady state in human adults at […], iv administered every 12 hrs after 24 hrs. On the set-up: route intravenous. The following applies: in vivo, read-out: Vdss.
Data set [4] is described as follows: Cmin in human very low birth weight preterm neonates at 28 mg/kg, iv administered every 12 hrs after 24 hrs. Conditions: in vivo, read-out: Cmin. Set-up: dose 28 mg/kg, route intravenous. The gist of the method:
as §1

A short description of data set [5]: Cmax in human adults at […], iv administered every 12 hrs after 24 hrs. Conditions: in vivo. Set-up: route intravenous.
Data set [6] is described as follows: Clearance in human very low birth weight preterm neonates at 14 mg/kg, iv administered every 12 hrs after 24 hrs. Conditions: in vivo. On the set-up: dose 14 mg/kg, route intravenous. The gist of the method: as §1
Data set [7] in a line: Half life in human adults at […], iv administered every 12 hrs after 24 hrs. Set-up: route intravenous. The following applies: in vivo.
For data set [8], the system named is Homo sapiens. Description: Effect on glomerular filtration in human very low birth weight preterm neonates urine assessed as creatinine excretion at 30 mg/kg, iv administered every 12 hrs after 24 hrs. Conditions: in vivo. On the set-up: dose 30 mg/kg, route intravenous. The essentials:
(§2)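 Creatinine excretion was measured in urine collected in 4-h intervals over the 12 h after a steady-state IV penicillin G dose (25,000 or 50,000 IU/kg q12h). Diapers were weighed to estimate losses, and a period was accepted if ≥90% of its output was collected. Excretion is expressed per 24 h per kg.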

A short description of data set [9]: Volume of distribution at steady state in human very low birth weight preterm neonates at 14 mg/kg, iv. Set-up: dose 14 mg/kg, route intravenous. Conditions: in vivo, read-out: Vdss. The gist of the method:
as §1

For data set [10], the system named is Homo sapiens. Briefly: Effect on glomerular filtration in human very low birth weight preterm neonates urine assessed as creatinine clearance at 15 mg/kg, iv administered every 12 hr after 24 hrs. On the set-up: dose 15 mg/kg, route intravenous. Conditions: in vivo.
Data set [11] is described as follows: Effect on glomerular filtration in human very low birth weight preterm neonates urine assessed as drug clearance at 30 mg/kg, iv administered every 12 hrs after 24 hrs. On the set-up: dose 30 mg/kg, route intravenous. Conditions: read-out: CL_renal.
Data set [12] can be described thus: Cmax in human very low birth weight preterm neonates at 14 mg/kg, iv administered every 12 hrs after 24 hrs. Set-up: dose 14 mg/kg, route intravenous. Conditions: in vivo. The gist of the method:
as §1

Data set [13] is described as follows: Cmax in human very low birth weight preterm neonates at 28 mg/kg, iv administered every 12 hrs after 24 hrs. Set-up: dose 28 mg/kg, route intravenous. The following applies: in vivo. The gist of the method:
as §1

In data set [14] the test system is Homo sapiens. Briefly: Volume of distribution at steady state in human term neonates at 15 mg/kg, im administered every 12 hrs after 24 hrs. Set-up: dose 15 mg/kg, route intramuscular. Conditions: in vivo.
Data set [15] can be described thus: Half life in human very low birth weight preterm neonates at 28 mg/kg, iv administered every 12 hrs after 24 hrs. On the set-up: dose 28 mg/kg, route intravenous. The following applies: in vivo. The essentials: as §1
A short description of data set [16]: Half life in human very low birth weight preterm neonates at 14.3 mg/kg, iv administered every 12 hrs after 24 hrs. On the set-up: dose 14.3 mg/kg, route intravenous. Conditions: in vivo. The gist of the method: as §1
The test system of data set [17] is Homo sapiens. Description: Effect on glomerular filtration in human very low birth weight preterm neonates urine assessed as creatinine clearance at 30 mg/kg, iv administered every 12 hr after 24 hrs. Conditions: in vivo. Set-up: dose 30 mg/kg, route intravenous.
Data set [18] in a line: Volume of distribution at steady state in human very low birth weight preterm neonates at 28 mg/kg, iv. On the set-up: dose 28 mg/kg, route intravenous. The following applies: in vivo, read-out: Vdss. The essentials:
as §1

Data set [19] can be described thus: Cmax in human term neonates at 15 mg/kg, im administered every 12 hrs after 24 hrs. Set-up: dose 15 mg/kg, route intramuscular. Conditions: in vivo.
The nature of data set [20]: Effect on glomerular filtration in human very low birth weight preterm neonates urine assessed as drug clearance at 15 mg/kg, iv administered every 12 hrs after 24 hrs. On the set-up: dose 15 mg/kg, route intravenous. Conditions: read-out: CL_renal.
Data set [21] can be described thus: AUC (0 to 12) in human very low birth weight preterm neonates at 28 mg/kg, iv administered every 12 hrs after 24 hrs. On the set-up: time < 12 hr, dose 28 mg/kg, route intravenous. Conditions: plasma. The gist of the method: as §1
For data set [22], the system named is Homo sapiens. Description: Effect on glomerular filtration in human very low birth weight preterm neonates urine assessed as creatinine excretion at 15 mg/kg, iv administered every 12 hrs after 24 hrs. On the set-up: dose 15 mg/kg, route intravenous. Conditions: in vivo. The gist of the method:
as §2

The nature of data set [23]: AUC (0 to 12) in human very low birth weight preterm neonates at 14 mg/kg, iv administered every 12 hrs after 24 hrs. Conditions: plasma. Set-up: time < 12 hr, dose 14 mg/kg, route intravenous. The essentials: as §1

“And” between values parts separate entries of the source, which are not always exact repeats. Equal entries are not always repeated.

The term half-life denotes how long it takes for the measured level to halve. Higher therefore signals slow loss. As usually defined, the clearance is the volume of plasma or blood freed of the substance per unit of time. As a reminder, the Cmax is the maximum level reached in the sampled fluid or tissue. Broadly, the AUC is concentration integrated over time. A low value points to low exposure.

As to `CC1(C)S[C@@H]2[C@H](NC(=O)Cc3ccccc3)C(=O)N2[C@H]1C(=O)O` [PENICILLIN G], the half-life in [1] was 204 min; in [7], 30 min; in data set [15], 228 min; in [16], 276 min. For the same compound, the clearance in data set [2] turned out to be 1.2 mL/min/kg; in data set [6] it was 1.5 mL/min/kg. The Vd in data set [3] worked out at 0.5 L/kg; in [9], 0.64 L/kg; in [18] it was 0.41 L/kg. Also, in data set [4], the concentration at 24 h amounted to 7100 ng/mL. Besides, the Cmax was found to be 45000 ng/mL in [5], 58.9 µg/mL in data set [12], 146 µg/mL in data set [13] and 22000 ng/mL in [19]. Further, the Activity was 50.6 µmol/kg in [8] and 70.6 µmol/kg in [22]. Moreover, the Creatinine_CL is 0.53 ml/min and 0.57 ml/min.kg in data set [10]; 0.26 ml/min and 0.3 ml/min.kg in data set [17]. Further, the CL renal in data set [11] was 0.27 mL/min and 0.46 mL/min/kg; in [20], 0.31 mL/min and 0.38 mL/min/kg. In data set [14], this compound had a Vdss of 0.51 L/kg. Also, the figures for the AUC at 12 h in [21] and in [23] were 389 µg·h/mL and 161 µg·h/mL, respectively.
